Measurements reported in ChEMBL document CHEMBL1127042, “Molecular size and flexibility as determinants of selectivity in the oxidation of N-methyl-4-phenyl-1,2,3,6-tetrahydropyridine analogs by monoamine oxidase A and B” (J Med Chem, 1993).

Legend:
[1] = substrate: CN1CC=C(CCc2ccc3ccccc3c2)CC1; test: (§1) Michaelis-Menten constant against MAO B.; set-up: species or system Bos taurus
Procedure, shortened: (§2)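 Beef liver MAO B, purified. Initial oxidation rates measured polarographically at 30 °C in sodium phosphate buffer, pH 7.2, with 0.2% (w/v) Brij-35. The reaction was started by adding enzyme, dosed so rates were measurable within 60-120 s. Vmax came from double-reciprocal plots. Turnover number was Vmax per flavin content. Flavin content came from the optical density change on anaerobic reduction by benzylamine.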

[2] = substrate: CN1CC=C(CCc2cccc3ccccc23)CC1; test: as §1; set-up: species or system Bos taurus; procedure, shortened: as §2
[3] = substrate: CN1CC=C(CCc2ccccc2)CC1; test: as §1; set-up: species or system Bos taurus; procedure, shortened: as §2
[4] = substrate: CN1CC=C(CCc2cccs2)CC1; test: as §1; set-up: species or system Bos taurus; procedure, shortened: as §2
[5] = substrate: CN1CC=C(CCc2ccsc2)CC1; test: as §1; set-up: species or system Bos taurus; procedure, shortened: as §2
[6] = substrate: CN1CC=C(Cc2ccc3ccccc3c2)CC1; test: as §1; set-up: species or system Bos taurus; procedure, shortened: as §2
[7] = substrate: CN1CC=C(Cc2cccc3ccccc23)CC1; test: as §1; set-up: species or system Bos taurus; procedure, shortened: as §2
[8] = substrate: CN1CC=C(Cc2ccccc2)CC1; test: as §1; set-up: species or system Bos taurus; procedure, shortened: as §2
[9] = substrate: CN1CC=C(Cc2cccs2)CC1; test: as §1; set-up: species or system Bos taurus; procedure, shortened: as §2
[10] = substrate: CN1CC=C(Cc2ccsc2)CC1; test: as §1; set-up: species or system Bos taurus; procedure, shortened: as §2
[11] = substrate: CN1CC=C(c2ccc3ccccc3c2)CC1; test: as §1; set-up: species or system Bos taurus; procedure, shortened: as §2
[12] = substrate: CN1CC=C(c2cccc3ccccc23)CC1; test: as §1; set-up: species or system Bos taurus; procedure, shortened: as §2
[13] = substrate: CN1CC=C(c2cccs2)CC1; test: as §1; set-up: species or system Bos taurus; procedure, shortened: as §2
[14] = substrate: CN1CC=C(c2ccsc2)CC1; test: as §1; set-up: species or system Bos taurus; procedure, shortened: as §2
[15] = substrate: NCCC(=O)c1ccccc1N; test: as §1; set-up: species or system Bos taurus; procedure, shortened: as §2
[16] = substrate: NCc1ccccc1; test: as §1; set-up: species or system Bos taurus; procedure, shortened: as §2
[17] = substrate: CN1CC=C(CCc2ccc3ccccc3c2)CC1; test: (§3) Michaelis-Menten constant against MAO A.
Procedure, shortened: (§4)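 Human liver MAO A expressed in yeast, purified. Initial oxidation rates measured polarographically (O2 uptake) at 30 °C in sodium phosphate buffer, pH 7.2, with 0.2% (w/v) Brij-35. Enzyme was added last to start the reaction, and its amount was set so rates were read within 60-120 s. Vmax came from double-reciprocal plots. TN was Vmax divided by flavin content. Flavin content was found from the optical density change on anaerobic reduction by kynuramine.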

[18] = substrate: CN1CC=C(CCc2cccc3ccccc23)CC1; test: as §3; procedure, shortened: as §4
[19] = substrate: CN1CC=C(CCc2ccccc2)CC1; test: as §3; procedure, shortened: as §4
[20] = substrate: CN1CC=C(CCc2cccs2)CC1; test: as §3; procedure, shortened: as §4
[21] = substrate: CN1CC=C(CCc2ccsc2)CC1; test: as §3; procedure, shortened: as §4
[22] = substrate: CN1CC=C(Cc2ccc3ccccc3c2)CC1; test: as §3; procedure, shortened: as §4
[23] = substrate: CN1CC=C(Cc2cccc3ccccc23)CC1; test: as §3; procedure, shortened: as §4
[24] = substrate: CN1CC=C(Cc2ccccc2)CC1; test: as §3; procedure, shortened: as §4
[25] = substrate: CN1CC=C(Cc2cccs2)CC1; test: as §3; procedure, shortened: as §4
[26] = substrate: CN1CC=C(Cc2ccsc2)CC1; test: as §3; procedure, shortened: as §4
[27] = substrate: CN1CC=C(c2ccc3ccccc3c2)CC1; test: as §3; procedure, shortened: as §4
[28] = substrate: CN1CC=C(c2cccc3ccccc23)CC1; test: as §3; procedure, shortened: as §4
[29] = substrate: CN1CC=C(c2cccs2)CC1; test: as §3; procedure, shortened: as §4
[30] = substrate: CN1CC=C(c2ccsc2)CC1; test: as §3; procedure, shortened: as §4
[31] = substrate: NCCC(=O)c1ccccc1N; test: as §3; procedure, shortened: as §4
[32] = substrate: NCc1ccccc1; test: as §3; procedure, shortened: as §4

B1: Amine oxidase [flavin-containing] B (Bos taurus) (protein)
chain: MSSKCDVVVVGGGISGMAAAKLLHDSGLNVIVLEARDRVGGRTYTLRNQKVKYVDLGGSYVGPTQNHILRLSKELGLETYKVNEVERLIHHTKGKSYPFRGSFPSVWNPITYLDHNNLWRTMDDMGREIPSDAPWKAPLAEQWDLMTMKELLDKICWTESSKQLAILFVNLCVTAEIHEVSALWFLWYVKQCGGTTRIFSTSNGGQERKFVGGSGQVSERIMDLLGDRVKLERPVIHIDQTGENVLVETLNHELYEAKYVISAVPPVLGMKIHFNPPLPMMRNQLITRVPLGSVIKSIVYYKEPFWRNMDYCGSMIIEGEEAPVAYALDDTKPDGSYPAIIGFILAHKARKLARLTKEERLKKLCDLYAKVLGSQEALHPVHYEEKNWCEEQYSGGCYTSYFPPGIMTQYGRVLRQPVGRIYFAGTETATHWSGYMEGAVEAGERAAREILHAMGKIPEDEIWLPEPESVDVPAKPITTTFLQRHLPSVPGLLKLIGLTTIFSATALGFLAHKRGLLVRI
With B1 the Km [1] was 1030 µM, the Km [2] was 1280 µM and the Km [3] was 54 µM. The Km [4] was 49 µM, the Km [5] was 57 µM and the Km [6] was 840 µM. The Km [7] was 850 µM, the Km [8] was 154 µM and the Km [9] was 102 µM. The Km [10] was 195 µM, the Km [11] was 730 µM and the Km [12] was 110 µM. For the same protein, the Km [13] was 168 µM, the Km [14] was 26 µM and the Km [15] was 84 µM. It also gave a Km [16] of 290 µM.

B2: Amine oxidase [flavin-containing] A (Homo sapiens) (protein)
chain: MENQEKASIAGHMFDVVVIGGGISGLSAAKLLTEYGVSVLVLEARDRVGGRTYTIRNEHVDYVDVGGAYVGPTQNRILRLSKELGIETYKVNVSERLVQYVKGKTYPFRGAFPPVWNPIAYLDYNNLWRTIDNMGKEIPTDAPWEAQHADKWDKMTMKELIDKICWTKTARRFAYLFVNINVTSEPHEVSALWFLWYVKQCGGTTRIFSVTNGGQERKFVGGSGQVSERIMDLLGDQVKLNHPVTHVDQSSDNIIIETLNHEHYECKYVINAIPPTLTAKIHFRPELPAERNQLIQRLPMGAVIKCMMYYKEAFWKKKDYCGCMIIEDEDAPISITLDDTKPDGSLPAIMGFILARKADRLAKLHKEIRKKKICELYAKVLGSQEALHPVHYEEKNWCEEQYSGGCYTAYFPPGIMTQYGRVIRQPVGRIFFAGTETATKWSGYMEGAVEAGERAAREVLNGLGKVTEKDIWVQEPESKDVPAVEITHTFWERNLPSVSGLLKIIGFSTSVTALGFVLYKYKLLPRS
Work on B2 yielded a Km [17] of 43 µM, a Km [18] of 76 µM and a Km [19] of 120 µM. The Km [20] was 108 µM, the Km [21] was 130 µM and the Km [22] was 36 µM. The Km [23] was 167 µM, the Km [24] was 66 µM and the Km [25] was 48 µM. For the same protein, the Km [26] was 136 µM, the Km [27] was 4.6 µM and the Km [28] was 74 µM. The Km [29] was 188 µM, the Km [30] was 102 µM and the Km [31] was 170 µM. It also gave a Km [32] of 780 µM.
